Data set [1] is described as follows: Antioxidant activity assessed as inhibition of Fe2+-induced DMPO-OH adduct formation from H2O2 preincubated for 30 secs followed by DMPO/H2O2 addition measured after 150 secs by ESR analysis. It counts as physicochemical. The gist of the method:
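Fenton/ESR spin trapping: 1 mM ammonium iron(II) sulfate was added to 5–500 µM compound, then Tris buffer pH 7.4 (final pH 7.2–7.4). After 30 s, 100 mM DMPO and 100 mM H2O2 were added (stock concentrations). The ESR spectrum was recorded 150 s after H2O2, at room temperature. DMPO-OH adduct expressed as % of control containing FeSO4, H2O2 and DMPO only.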

Data set [2] can be described thus: Antioxidant activity assessed as ABTS radical scavenging activity after 7 mins. It counts as physicochemical. The gist of the method: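 ABTS radical cation made from 7 mM ABTS with 2.45 mM persulfate (final), kept in the dark at room temperature 12–16 h. It was then diluted in water pH 7.4 to A734 0.80 and mixed with compound or Trolox standard (final 0–60 µM). A734 was read at 7 min. Percent inhibition plotted against concentration; at least three runs, in triplicate.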

The nature of data set [3]: Metal chelating activity assessed as inhibition of Fe2+-ferrozine complex formation at 80 uM after 10 mins relative to control. It counts as physicochemical. The gist of the method: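 FeSO4 (final 10 µM) was mixed with ferrozine (final 20 µM) and nucleotide (final 25–200 µM) in water and agitated 10 min at room temperature. Fe(II)-ferrozine complex absorbance at 562 nm, measured with versus without compound. Mean of three experiments.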

Data set [4] can be described thus: Antioxidant activity in human NTERA2 cells assessed as inhibition of Fe2+-induced reactive oxygen species formation at 0.2 uM after 1 hr by DCFH-DA dye-based fluorometric analysis relative to control. It counts as functional. Conditions: NTERA2, 1 h.
Data set [5] addresses T1, eNPP1 (ectonucleotide pyrophosphatase/phosphodiesterase family member 1) (Homo sapiens, UniProt P22413).
T1 sequence (P22413 whole entry): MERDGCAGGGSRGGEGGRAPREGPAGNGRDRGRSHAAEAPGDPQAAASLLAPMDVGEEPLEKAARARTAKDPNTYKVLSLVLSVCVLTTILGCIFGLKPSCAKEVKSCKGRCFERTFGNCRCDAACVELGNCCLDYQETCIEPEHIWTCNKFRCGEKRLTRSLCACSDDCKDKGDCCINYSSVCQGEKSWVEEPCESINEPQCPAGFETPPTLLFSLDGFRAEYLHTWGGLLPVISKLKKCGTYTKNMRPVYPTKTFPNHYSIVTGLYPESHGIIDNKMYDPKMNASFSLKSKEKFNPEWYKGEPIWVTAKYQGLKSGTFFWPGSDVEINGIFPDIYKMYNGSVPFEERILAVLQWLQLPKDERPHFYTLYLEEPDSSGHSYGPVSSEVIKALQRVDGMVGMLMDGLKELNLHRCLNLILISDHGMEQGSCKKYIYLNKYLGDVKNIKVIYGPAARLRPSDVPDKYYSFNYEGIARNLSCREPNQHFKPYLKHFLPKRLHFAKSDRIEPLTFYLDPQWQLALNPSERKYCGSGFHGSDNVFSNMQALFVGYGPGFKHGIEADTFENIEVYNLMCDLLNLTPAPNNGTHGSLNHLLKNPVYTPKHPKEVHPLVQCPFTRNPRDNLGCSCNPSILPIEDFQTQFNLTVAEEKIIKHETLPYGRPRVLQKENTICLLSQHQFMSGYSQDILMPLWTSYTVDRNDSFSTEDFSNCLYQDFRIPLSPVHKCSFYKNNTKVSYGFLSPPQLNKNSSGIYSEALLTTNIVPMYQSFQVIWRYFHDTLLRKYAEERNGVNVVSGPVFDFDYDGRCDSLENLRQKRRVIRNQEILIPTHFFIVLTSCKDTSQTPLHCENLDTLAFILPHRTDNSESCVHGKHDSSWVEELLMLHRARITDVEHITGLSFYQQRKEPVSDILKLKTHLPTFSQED
The experiment in a line: (§1) Drug metabolism assessed as human eNPP1-mediated compound hydrolysis at 4 mM after 2 hrs by reverse-phase HPLC analysis relative to ATP. It counts as ADME. Conditions: human eNPP1 enzyme, read-out: Drug metabolism. The gist of the method:
(§2)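 Human eNPP1 extract (19 µg) was preincubated 3 min at 37 °C in 1 mM CaCl2, 200 mM NaCl, 10 mM KCl, 100 mM Tris pH 8.5, then reaction started with compound (4 mM stock). Stopped after 2 h with ice-cold 1 M perchloric acid, neutralised with KOH, and analysed by RP-HPLC (90% 100 mM TEAA pH 7/10% CH3CN). Degradation from the monophosphate peak after subtracting the acid-only control.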

The nature of data set [6]: Half life in human serum at 37 degC by HPLC analysis. It counts as ADME, cell-free. The gist of the method: (§3)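 Nucleotides were incubated in human blood serum or RPMI-1640 at 37 °C for 0.5–24 h. Hydrolysis was followed by the change in HPLC peak integration of each analogue over time, and half-life was derived from this.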
Data set [7] in a line: Half life of the compound in RPMI-1640 medium at 37 degC by HPLC analysis. It counts as ADME. The gist of the method: as §3
Data set [8] is described as follows: Neuroprotective activity against Fe2+-induced oxidative damage in rat primary cortical neurons assessed as cell viability after 24 hrs by MTT assay. Conditions: Cerebral cortex neuron. It counts as functional, cell-based. The gist of the method: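 Rat (1-day-old) cortical neurons were grown serum-free in DMEM/F12 with B-27 on poly-ornithine, treated with Ara-C and cultured 5 d. Cells were pretreated with nucleotide (0.01–25 µM), then exposed to FeSO4 3 µM final for 24 h. MTT 1 mg/mL was added for 2 h at 37 °C, formazan dissolved in DMSO, A550 read. Viability given as % of vehicle control; three independent experiments in triplicate.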
Background: Tetrazolium dyes change colour on reduction, which living cells bring about.

In the next data set the target is P2Y purinoceptor 1 (Homo sapiens, UniProt P47900). The experiment in a line: Agonist activity at GFP-tagged human P2Y1R transfected in human 1321N1 cells assessed as increase in intracellular Ca2+ level by fura 2/AM probe-based fluorescence assay. It counts as functional, cell-based.
The next data set deals with T2, P2Y purinoceptor 11 (Homo sapiens, UniProt Q96G91).
T2 sequence (Q96G91 whole entry): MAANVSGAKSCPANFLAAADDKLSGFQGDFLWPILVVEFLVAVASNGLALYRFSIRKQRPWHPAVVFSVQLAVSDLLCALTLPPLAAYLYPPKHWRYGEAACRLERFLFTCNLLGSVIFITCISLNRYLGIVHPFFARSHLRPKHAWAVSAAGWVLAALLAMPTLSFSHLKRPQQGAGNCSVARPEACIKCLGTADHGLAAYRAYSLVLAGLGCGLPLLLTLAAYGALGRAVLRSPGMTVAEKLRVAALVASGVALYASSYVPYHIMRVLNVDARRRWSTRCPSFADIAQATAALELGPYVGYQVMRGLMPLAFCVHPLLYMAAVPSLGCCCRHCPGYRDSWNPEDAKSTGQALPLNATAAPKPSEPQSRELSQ
The experiment in a line: Agonist activity at GFP-tagged human P2Y11R transfected in human 1321N1 cells assessed as increase in intracellular Ca2+ level by fura 2/AM probe-based fluorescence assay. It counts as functional, cell-based.

The target of data set [9] is T3, Ectonucleotide pyrophosphatase/phosphodiesterase family member 1 (Homo sapiens, UniProt P22413).
T3 sequence (P22413 whole entry): T1 sequence (P22413 whole entry)
The data set is described as §1. It counts as ADME. Conditions: 2 h, 4000 µM. The gist of the method:
as §2

Data set [10] can be described thus: Metal chelating activity assessed as inhibition of Fe2+-ferrozine complex formation at 200 uM after 10 mins relative to control. It counts as physicochemical. The gist of the method: (§4)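 Competitive ferrozine assay. FeSO4 (final 10 µM) and ferrozine (final 20 µM) are mixed with nucleotide in DDW at final 25–200 µM and agitated 10 min at room temperature. Absorbance of the Fe(II)-ferrozine complex is read at 562 nm with and without compound, and inhibition of complex formation is calculated. Three experiments, mean ± S.D.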

Data set [11] is described as follows: Metal chelating activity assessed as inhibition of Fe2+-ferrozine complex formation after 10 mins. It counts as physicochemical. The gist of the method: as §4
In data set [12] the test system is Serum. The experiment in a line: Drug metabolism in human serum assessed as formation of adenosine at 37 degC measured over 24 hrs by HPLC analysis. It counts as ADME, cell-free. The gist of the method: (§5)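 Incubation in human blood serum and in RPMI-1640 at 37 °C for 0.5–24 h. The HPLC peak integration of each nucleotide is followed over time, and half-life comes from the decay. The products AMP and adenosine are seen as HPLC peaks.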

The test system of data set [13] is Serum. The experiment in a line: Drug level in human serum treated with ADP at 37 degC measured over 24 hrs by HPLC analysis. It counts as ADME, cell-free. The gist of the method:
as §5

The nature of data set [14]: Drug level in RPMI-1640 medium treated with ADP at 37 degC measured over 24 hrs by HPLC analysis. It counts as physicochemical. The gist of the method: as §5

Usually IC50 stands for the concentration that inhibits the measured activity by half. What is called inhibition is the percentage by which the read-out fell short of the control. A word on the half-life: it is how long it takes for the measured level to halve. What is called EC50 is the concentration at which the effect is half-maximal.

Where only a bound is given, the exact number is not on record here.

Sequence of P2Y purinoceptor 1 (P47900 whole entry): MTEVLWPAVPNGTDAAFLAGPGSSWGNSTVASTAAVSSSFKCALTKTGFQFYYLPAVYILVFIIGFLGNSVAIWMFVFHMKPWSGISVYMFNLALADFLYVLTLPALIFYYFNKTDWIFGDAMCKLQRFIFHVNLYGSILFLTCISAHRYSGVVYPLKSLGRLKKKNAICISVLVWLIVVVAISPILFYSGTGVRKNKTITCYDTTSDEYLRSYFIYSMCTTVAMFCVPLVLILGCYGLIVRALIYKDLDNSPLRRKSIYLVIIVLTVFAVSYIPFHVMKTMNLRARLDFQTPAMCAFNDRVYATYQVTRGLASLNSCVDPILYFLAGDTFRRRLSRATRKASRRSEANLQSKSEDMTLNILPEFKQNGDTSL

`CSc1nc(N)c2ncn([C@@H]3O[C@H](COP(=O)(S)OP(=O)(O)O)[C@@H](O)[C@H]3O)c2n1` (stereo in doubt; 7A): the results for the IC50 (in [1]; in data set [2]; in the data set on PC-12) were 37 µM, 12.5 µM and 0.08 µM, respectively. Besides, the “inhibition (INH)” value in data set [3] stood at 50%. For the same compound, the inhibition at 0.2 µM in [4] was 50%. Also, in data set [5], the metabolised at 2 h, 4000 µM worked out at 36.6%. In addition, the half-life in [6] and in data set [7] was 15 h in each case. The EC50 in data set [8] was 0.04 µM; at P2Y purinoceptor 1 it was 0.0026 µM; on P2Y purinoceptor 11, 3.2 µM.
Regarding `CSc1nc(N)c2ncn([C@@H]3O[C@H](COP(=O)(S)OP(=O)(O)O)[C@@H](O)[C@H]3O)c2n1` (stereo in doubt; 7B), the concentration for half-maximal inhibition (IC50) in data set [1] stood at 38 µM; in data set [2], 12 µM; in the data set with PC-12, 0.6 µM. In data set [9], the Drug metabolism was 23.7%. Besides, the values for the EC50 on P2Y purinoceptor 1 and at P2Y purinoceptor 11 were 0.017 µM and 1 µM, respectively.
Consider `Nc1ncnc2c1ncn2[C@@H]1O[C@H](COP(=O)(O)OP(=O)(O)O)[C@@H](O)[C@H]1O` [ADENOSINE DIPHOSPHATE], for which the IC50 was 170 µM in data set [1], 30 µM in [2] and above 200 µM in data set [11]. In addition, in data set [10], the “inhibition (INH)” value was found to be 40%. Moreover, the half-life in data set [6] and in data set [7] was 1.5 h each time. The Drug metabolism result in the data set with Serum [12] is given as “metabolite_detected”. Also, the EC50 in data set [8] stood at 19 µM.
For the compound `Nc1ncnc2c1ncn2[C@@H]1O[C@H](CO)[C@@H](O)[C@H]1O` [ADENOSINE], the Drug metabolism result (in the data set on Serum [13]; in data set [14]) was “metabolite_detected” each time.

Source of the values: ChEMBL document CHEMBL3632592, “Identification of Highly Promising Antioxidants/Neuroprotectants Based on Nucleoside 5'-Phosphorothioate Scaffold. Synthesis, Activity, and Mechanisms of Action” (J Med Chem, 2015).
